High-throughput results: PubChem BioAssay, several laboratories
This is a sample that favours compounds with a hit; in the whole collection about 2.6% have one here.
MEKK2wt PB1 HTS = raises or lowers MEK5 binding to wildtype human MEKK2 PB1 domain; bead flow cytometry, Alexa488-MEK5 binding to MEKK2 WT; actives lie on both sides; binding response (% of control), % at 10 µM; 290,000 tested, 1.1% active; in the data active = binding response below about 67% or above about 130%
MEKK3 PB1 HTS = MEKK3-MEK5 PB1 interaction, increase or decrease. 290,000 tested, 1.4% active. AID 1529. Q99759. binding response (% of control), % at 10 µM. bead-based flow cytometry, Alexa488-MEK5 binding to MEKK3; actives lie on both sides; 0 = blocked by unlabeled MEK5, 100 = vehicle;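 active = binding response more than 3 SD above or below the average of its plate-row segment, actives on both sides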;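 note: Alexa488 bead fluorescence after subtracting the streptavidin-only scavenger bead signal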
Target sequence (Q99759 whole entry, looked up): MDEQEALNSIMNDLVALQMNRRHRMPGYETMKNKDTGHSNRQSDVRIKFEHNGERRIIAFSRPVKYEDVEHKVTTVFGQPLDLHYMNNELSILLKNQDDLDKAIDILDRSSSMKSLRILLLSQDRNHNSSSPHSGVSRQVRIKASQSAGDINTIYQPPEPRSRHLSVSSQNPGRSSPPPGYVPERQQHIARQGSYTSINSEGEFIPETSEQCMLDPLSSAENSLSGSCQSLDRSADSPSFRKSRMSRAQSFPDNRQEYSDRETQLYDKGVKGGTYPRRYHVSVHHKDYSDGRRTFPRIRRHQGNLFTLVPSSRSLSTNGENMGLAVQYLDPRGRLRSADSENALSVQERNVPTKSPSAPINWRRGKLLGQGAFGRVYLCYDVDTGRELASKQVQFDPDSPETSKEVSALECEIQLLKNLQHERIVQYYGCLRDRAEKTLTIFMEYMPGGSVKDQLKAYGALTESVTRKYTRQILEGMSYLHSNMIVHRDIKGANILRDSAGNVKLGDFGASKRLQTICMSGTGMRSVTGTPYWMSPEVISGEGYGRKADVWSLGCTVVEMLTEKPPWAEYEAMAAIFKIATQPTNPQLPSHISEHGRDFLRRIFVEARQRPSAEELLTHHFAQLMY
Lipid droplet = modulators of hepatic lipid droplet formation; inhibition, % at 6.5 µM; AML12 mouse hepatocytes, oleate lipid droplets, BODIPY imaging; 240,000 tested, 0.4% active; AID 1656;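 active = lipid droplet intensity inhibited by at least 50%, with more than 500 cells counted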
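Technique: fluorescence imaging, 20x objective, two fields per well / Assay system: AML12 hepatocytes (mouse) / Measure: % inhibition of lipid droplet signal / Doses: 6.5 µM single-point dosing / Incubation: overnight exposure / Reagent: 100 µM oleic acid challenge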
MEKK2mut PB1 HTS = signal of MEK5 binding to mutant human MEKK2 PB1 domain; bead flow cytometry, Alexa488-MEK5 binding to MEKK2 mutant; percent response, % at 10 µM; 290,000 tested, 0.35% active; AID 1530; in the data active = percent response above about 24%, passing the limit was not always enough
Lipid drop inh = hepatic lipid droplet formation inhibition, confirmed | shares compounds with Lipid droplet | AML12 mouse hepatocytes, BODIPY lipid droplet imaging; droplets induced with 100 µM oleic acid | inhibition, % at 5.2 µM | 870 tested, 65% active | AID 463183;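 active = inhibition of lipid droplet metric at least 50%, with more than 300 cells in each of four replicates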;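 note: plate controls were DMSO with oleic acid for no effect and 5 µM Triacsin-C for full effect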
AML12 tox img = toxic to AML12 mouse hepatocytes in counter-screen. shares compounds with Lipid droplet. DAPI nuclear morphology cytotoxicity imaging; hits give high values; cells fed 100 µM oleate overnight. z-score at 5 µM. 870 tested, 3% active; in the data active = z-score above about 6.3;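 note: compound exposure lasted overnight at 37 °C before fixation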
AML12 tox ATP = AML12 hepatocyte cytotoxicity, confirmed. AID 463219. shares compounds with Lipid droplet. cytotoxicity, % at 50 µM. 530 tested, under 10 active. AML12 mouse hepatocyte viability, ATP luminescence; cells loaded with 100 µM oleic acid;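 active = cytotoxicity above 50% in each of four replicates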;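 note: compound exposure lasted overnight at 37 °C before the ATP read; 0% = DMSO-treated cells and 100% = wells with no cells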
Numbers without * were called inactive; . = not tested or not shown.

SMILES	MEKK2wt PB1 HTS	MEKK3 PB1 HTS	Lipid droplet	MEKK2mut PB1 HTS	Lipid drop inh	AML12 tox img	AML12 tox ATP
Cc1cc(NN)nc(Cc2ccccc2)n1	96	92	15	-2	.	.	.
O=S(=O)(CCSc1ccc(C(F)(F)F)cn1)c1ccc(Cl)cc1	90	94	26	-16	.	.	.
CCOc1ccc(CCNC(=O)COC(=O)c2cccnc2OCC)cc1OCC	104	103	98*	5	105*	-0.53	9
COc1n[nH]c(C(=O)Nc2cc(F)ccc2C)c1[N+](=O)[O-]	107	105	55*	3	9	-0.67	.
CCCCCCn1c(SCC(=O)Nc2cc(C)on2)nc2ccccc2c1=O	100	98	68*	3	97*	0.23	22
CCCn1c(SCC(=O)Nc2cc(Cl)ccc2Cl)n[nH]c1=O	99	103	-6	0	.	.	.
Cc1cc(C)nc(Nc2nc3ccccc3[nH]2)n1	109	105	58*	5	26	-0.94	.
CCc1sc(C(=O)Nc2cccc(C(C)=O)c2)cc1C	102	101	-6	1	.	.	.
CC1SCC(=O)N(CC(=O)Nc2ccc3c(c2)OCO3)C1=O (configuration not stated)	108	102	18	11	.	.	.
O=C(Nc1ccc2c(c1)OCCO2)C1CCCN1S(=O)(=O)c1ccc(Cl)cc1 (configuration not stated)	102	97	-9	0	.	.	.
CCOC(=O)C1CCN(C(=O)C(=O)Nc2ccc3nc4n(c(=O)c3c2)CCCCC4)CC1	94	97	8	-7	.	.	.
CCC(c1nnc(SCC(=O)Nc2ccc(C(=O)N(C)C)cc2)n1Cc1ccccc1)N(C)C (configuration not stated)	103	100	-2	2	.	.	.
CCOCC(=O)Nc1ccc([N+](=O)[O-])cc1C	86	90	2	-10	.	.	.
COC(=O)c1ccc([C@H](NC(=O)c2ccco2)[C@]2(C)C[C@H]2C2CCCCC2)cc1	99	105	.	2	.	.	.
CCOC(=O)N1CCN(c2c(N3CCN(c4cccc(C)c4C)CC3)c(=O)c2=O)CC1	104	107	.	11	.	.	.
COc1ccc(-c2nc(C)sc2CC(=O)O)cc1OC	92	96	8	-9	.	.	.
O=C(CSCc1cc(=O)n2ccsc2n1)Nc1ccccc1	106	106	17	6	.	.	.
CCOc1ncccc1C(=O)OCC(=O)c1ccc(C)c(C)c1	102	105	-10	-4	.	.	.
Cc1nc(NC(=O)c2ccc(OCC(C)C)cc2)sc1Cc1ccc2c(c1)OCO2	132	103	63*	8	98*	-0.18	6
COc1ccccc1CNC(=O)CSc1ccc(-c2ccncc2)nn1	106	93	8	-2	.	.	.
COc1ccccc1N1CCN(C(=O)CSc2nc3ccccc3nc2N2CCC(C)CC2)CC1	88	99	52*	-6	26	0.4	.
O=C(CNc1ccccc1)N/N=C/c1cn(-c2ccccc2)nc1-c1ccccc1	99	97	58*	-3	38	0.37	.
Cc1ccc2[nH]c(C)c(CC(=O)NCc3ccccc3)c2c1	101	102	72*	2	68*	0.27	8
COC(=O)c1cc(C(=O)NCc2ccc3c(c2)OCO3)cc([N+](=O)[O-])c1	97	100	-10	2	.	.	.
O=C/C=C/c1c(-c2ccccc2)cc2oc3ccccc3cc1-2	88	101	70*	-4	23	0.6	.
SMILES	MEKK2wt PB1 HTS	MEKK3 PB1 HTS	Lipid droplet	MEKK2mut PB1 HTS	Lipid drop inh	AML12 tox img	AML12 tox ATP
O=C(CSCc1cccc(Br)c1)N1CCOCC1	101	101	.	1	.	.	.
CCOc1ccc(CCNC(=O)COC(=O)/C=C/c2ccc(OCC#N)c(OC)c2)cc1OCC	102	103	63*	0	103*	-0.32	1
O=C(CCNC(=O)C1CCN(S(=O)(=O)c2ccc(F)cc2)CC1)NCc1ccccc1	100	99	2	2	.	.	.
COc1ccccc1NC(=O)N1CCCC1C(=O)Nc1ccc2c(c1)OCO2 (configuration not stated)	107	104	71*	0	71*	0.22	7
CC(C)(C)C(=O)Cn1c(=O)n(CC2CCCO2)c(=O)c2ccccc21 (configuration not stated)	93	93	55*	-2	9	-0.42	.
CCc1ccc(C(=O)CSc2nc3cc(S(=O)(=O)N4CCOCC4)ccc3n2CC)cc1	86	93	115*	-4	22	-0.57	.
CCn1c(SCC(=O)Nc2nccs2)nnc1-c1ccccn1	100	93	15	1	.	.	.
O=C(NCc1ccccc1Cl)c1ccc(CS(=O)Cc2ccc(Cl)cc2)o1 (configuration not stated)	100	100	-61	1	.	.	.
Cc1ccccc1Cn1nc(C)c(NC(=O)C2c3ccccc3Oc3ccccc32)c1C	97	99	81*	-3	100*	-0.32	-4
COc1ccc(NC(=O)c2sccc2C)cn1	100	100	60*	3	1	-0.17	.
CN1C(=O)/C(=C/C=C2\SCCN2C)SC1=S	89	89	3	-2	.	.	.
COc1ccc(CNCC(O)(c2ccccc2)c2ccc(Cl)cc2)cc1 (configuration not stated)	122	105	-11	6	.	.	.
Cc1cc(C)cc(NC(=O)CSc2nc3ccccc3nc2N2CCCC2)c1	85	98	70*	-6	107*	-0.28	17
O=C(c1nn2c(C(F)(F)F)cc(-c3cccs3)nc2c1Cl)N1CCCc2ccccc21	90	90	53*	-2	26	1.4	.
CCOc1ccc(CCNC(=O)COc2cc(=O)n(C)c3ccccc23)cc1OCC	59	54	100*	-16	101*	-0.38	8
Cc1ccc(C(C(=O)NC2CCCCC2)N(C(=O)c2csnn2)C2CCCC2)o1 (configuration not stated)	91	96	52*	-7	81*	-0.24	13
CCc1ccc(NC(=O)CSc2nnc(C)c(=O)n2N)cc1	106	98	58*	3	89*	0.19	11
Cc1cccc(N(Cc2cc(=O)[nH]c3ccccc23)C(=O)CCl)c1	100	101	55*	1	80*	0.32	.
